ChEMBL document CHEMBL4808215, “Discovery of Selective Small-Molecule Inhibitors for the ENL YEATS Domain” (J Med Chem, 2021)
The source made the active and inactive calls. The rule behind the calls is not given here.

Assays:
Protein ENL = target: T1, Protein ENL (Homo sapiens, UniProt Q03111); experiment: Inhibition of human His-ENL YEATS domain and biotinylated H3K9ac peptide interaction by AlphaScreen assay
T1 sequence (Q03111 whole entry): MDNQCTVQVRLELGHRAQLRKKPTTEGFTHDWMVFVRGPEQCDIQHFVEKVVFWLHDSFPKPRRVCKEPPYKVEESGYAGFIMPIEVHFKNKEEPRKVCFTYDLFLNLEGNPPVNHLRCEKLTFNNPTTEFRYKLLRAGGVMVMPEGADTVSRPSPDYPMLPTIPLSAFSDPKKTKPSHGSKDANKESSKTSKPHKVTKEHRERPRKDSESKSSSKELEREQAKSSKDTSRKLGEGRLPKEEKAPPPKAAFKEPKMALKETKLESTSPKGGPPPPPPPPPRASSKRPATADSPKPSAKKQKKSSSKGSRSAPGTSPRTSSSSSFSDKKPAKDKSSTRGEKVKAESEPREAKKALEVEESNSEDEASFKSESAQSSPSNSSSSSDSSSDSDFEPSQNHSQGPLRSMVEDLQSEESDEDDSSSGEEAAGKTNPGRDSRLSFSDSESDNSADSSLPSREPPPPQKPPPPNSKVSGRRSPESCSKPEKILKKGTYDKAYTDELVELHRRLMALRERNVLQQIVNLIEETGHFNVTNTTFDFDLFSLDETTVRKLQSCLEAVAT

Protein AF-9 = target: T2, Protein AF-9 (Homo sapiens, UniProt P42568); experiment: Inhibition of human His-AF9 YEATS domain and biotinylated H3K9ac peptide interaction by AlphaScreen assay
T2 sequence (P42568 whole entry): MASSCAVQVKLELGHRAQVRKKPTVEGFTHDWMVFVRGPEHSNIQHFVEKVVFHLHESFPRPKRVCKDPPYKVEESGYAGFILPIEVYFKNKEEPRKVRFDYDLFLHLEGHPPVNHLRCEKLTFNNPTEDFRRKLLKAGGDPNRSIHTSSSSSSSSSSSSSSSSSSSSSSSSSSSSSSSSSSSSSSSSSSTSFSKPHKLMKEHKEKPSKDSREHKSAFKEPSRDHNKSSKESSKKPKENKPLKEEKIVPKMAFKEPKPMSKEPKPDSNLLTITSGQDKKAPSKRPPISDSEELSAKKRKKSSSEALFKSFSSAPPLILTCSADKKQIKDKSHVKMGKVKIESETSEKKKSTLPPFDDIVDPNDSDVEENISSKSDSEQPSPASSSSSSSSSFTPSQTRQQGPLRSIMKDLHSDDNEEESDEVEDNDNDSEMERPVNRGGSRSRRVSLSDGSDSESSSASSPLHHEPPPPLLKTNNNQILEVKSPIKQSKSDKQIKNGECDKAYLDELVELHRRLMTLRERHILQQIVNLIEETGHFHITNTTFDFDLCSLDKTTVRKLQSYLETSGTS

[1] = target: T3, YEATS domain-containing protein 4 (Homo sapiens, UniProt O95619); experiment: Inhibition of human His-GAS41 YEATS domain and biotinylated H3K27ac peptide interaction by AlphaScreen assay
T3 sequence (O95619 whole entry, the tested form may be a part): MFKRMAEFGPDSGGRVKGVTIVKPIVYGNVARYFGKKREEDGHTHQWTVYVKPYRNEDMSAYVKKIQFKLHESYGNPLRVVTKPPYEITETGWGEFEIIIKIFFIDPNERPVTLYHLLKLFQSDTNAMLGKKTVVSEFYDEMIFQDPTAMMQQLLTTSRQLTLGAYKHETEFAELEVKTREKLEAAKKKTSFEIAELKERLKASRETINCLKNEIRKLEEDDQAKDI
Procedure, shortened: (§1)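 His-tagged YEATS domains were expressed in E. coli Rosetta-2 (DE3) pLysS and purified on Ni-NTA. Partners were biotinylated peptide on streptavidin donor and Ni2+-chelate acceptor beads: AF9 30 nM with H3K9ac, GAS41 100 nM with H3K27ac, YEATS2 100 nM with H3K27cr. Peptides at 30 nM, buffer 50 mM HEPES pH 7.4, 100 mM NaCl, 0.1% BSA, 0.05% CHAPS. Thirteen-point 3-fold series from 54 μM to 0.1 nM, 4–6 replicates, signal normalised to no-compound control, four-parameter fit.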

[2] = target: T4, YEATS domain-containing protein 2 (Homo sapiens, UniProt Q9ULM3); experiment: Inhibition of human His-YEATS2 YEATS domain and biotinylated […] peptide interaction by AlphaScreen assay; procedure, shortened: as §1
T4 sequence (Q9ULM3 whole entry): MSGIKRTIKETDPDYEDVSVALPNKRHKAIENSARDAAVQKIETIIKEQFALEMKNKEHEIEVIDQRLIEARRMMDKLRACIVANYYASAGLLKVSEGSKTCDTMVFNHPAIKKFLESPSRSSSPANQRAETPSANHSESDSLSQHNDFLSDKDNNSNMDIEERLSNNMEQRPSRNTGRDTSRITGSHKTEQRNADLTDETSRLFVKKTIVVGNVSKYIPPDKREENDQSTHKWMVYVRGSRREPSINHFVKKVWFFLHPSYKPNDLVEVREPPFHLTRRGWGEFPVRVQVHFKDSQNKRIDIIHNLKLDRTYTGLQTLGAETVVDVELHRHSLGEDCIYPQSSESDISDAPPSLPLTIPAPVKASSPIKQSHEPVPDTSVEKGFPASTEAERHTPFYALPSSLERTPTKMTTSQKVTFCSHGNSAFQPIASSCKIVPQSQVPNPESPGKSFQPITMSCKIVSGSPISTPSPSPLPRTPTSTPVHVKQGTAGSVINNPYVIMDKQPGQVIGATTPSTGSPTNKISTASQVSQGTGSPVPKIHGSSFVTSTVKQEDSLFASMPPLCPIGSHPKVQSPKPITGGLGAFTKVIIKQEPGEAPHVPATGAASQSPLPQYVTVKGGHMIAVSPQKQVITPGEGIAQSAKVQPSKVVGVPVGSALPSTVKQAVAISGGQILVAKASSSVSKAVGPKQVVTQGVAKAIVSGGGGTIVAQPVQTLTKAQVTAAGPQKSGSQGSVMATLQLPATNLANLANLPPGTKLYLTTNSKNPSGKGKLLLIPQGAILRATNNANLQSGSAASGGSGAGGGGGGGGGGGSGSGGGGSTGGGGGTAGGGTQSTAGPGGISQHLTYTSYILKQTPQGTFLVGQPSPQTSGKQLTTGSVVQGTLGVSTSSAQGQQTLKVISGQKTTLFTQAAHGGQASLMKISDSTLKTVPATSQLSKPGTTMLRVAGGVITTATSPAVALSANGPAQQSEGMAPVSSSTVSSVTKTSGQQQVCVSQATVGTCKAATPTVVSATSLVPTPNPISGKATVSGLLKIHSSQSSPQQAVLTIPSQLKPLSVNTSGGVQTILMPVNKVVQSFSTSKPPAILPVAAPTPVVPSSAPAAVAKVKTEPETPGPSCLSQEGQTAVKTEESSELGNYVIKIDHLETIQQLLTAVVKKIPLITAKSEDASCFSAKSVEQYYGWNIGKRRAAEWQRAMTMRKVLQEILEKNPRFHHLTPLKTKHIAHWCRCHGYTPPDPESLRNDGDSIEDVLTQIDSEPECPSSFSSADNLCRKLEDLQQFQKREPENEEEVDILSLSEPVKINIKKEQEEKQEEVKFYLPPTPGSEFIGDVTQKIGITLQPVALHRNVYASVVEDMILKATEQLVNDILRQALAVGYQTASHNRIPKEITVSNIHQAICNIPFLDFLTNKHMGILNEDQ

[3] = target: T5, Protein AF-9 (Homo sapiens) (UniProt P42568); experiment: Inhibition of human His-AF9 YEATS domain and biotinylated H3K9ac peptide interaction at 20 uM by AlphaScreen assay
T5 sequence (whole entry): T2 sequence (P42568 whole entry)

[4] = target: T3, YEATS domain-containing protein 4; experiment: Inhibition of human His-GAS41 YEATS domain and biotinylated H3K27ac peptide interaction at 20 uM by AlphaScreen assay
[5] = target: T6, YEATS domain-containing protein 2 (Homo sapiens) (UniProt Q9ULM3); experiment: Inhibition of human His-YEATS2 YEATS domain and biotinylated […] peptide interaction at 20 uM by AlphaScreen assay
T6 sequence (whole entry): T4 sequence (Q9ULM3 whole entry)

IC50 (Protein ENL) [nM]	also measured	SMILES
202	–	O=C(NCc1cccc(CN2CCC2)c1)c1ccc2nncn2c1
636	–	O=C(NCc1ccc(CN2CCCCC2)cc1)c1ccc2nncn2c1
264	–	CC(C)(C)C1CCN1Cc1ccc(CNC(=O)c2ccc3nncn3c2)cc1 (stereo not drawn)
> 1000	–	CC(NC(=O)c1ccc2nncn2c1)c1ccc(CN2CCC2)cc1 (stereo not drawn)
–	IC50 (Protein AF-9): 729 nM; IC50 [1]: > 54000 nM; IC50 [2]: > 54000 nM; inhibition [3]: Active; inhibition [4]: Active; inhibition [5]: Active	O=C(NCc1ccc(CNc2ncc(F)cn2)cc1)c1ccc2nncn2c1
266	–	CC(C)C1CCN1Cc1ccc(CNC(=O)c2ccc3nncn3c2)cc1 (stereo not drawn)
891	–	O=C(NCc1ccc(CN2CCOCC2)cc1)c1ccc2nncn2c1
> 5000	–	O=C(NCc1ccc(CN2CCC2)cc1)c1ccn2cnnc2c1
